The values below come from ChEMBL document CHEMBL4819149, “A facile reaction to access novel structural sulfonyl-hybridized imidazolyl ethanols as potential DNA-targeting antibacterial agents” (Bioorg Med Chem Lett, 2021).

Data set [1] concerns Staphylococcus aureus. Nature of the data set: Antibacterial activity against methicillin-resistant Staphylococcus aureus assessed as bacterial growth inhibition by broth microdilution method. The format is functional. In outline: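 MIC read by micro broth dilution; values given in μg/mL.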
For data set [2], the system named is Enterococcus faecalis. Nature of the data set: Antibacterial activity against Enterococcus faecalis assessed as bacterial growth inhibition by broth microdilution method. The format is functional. The method, boiled down: (§1)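 MIC values reported in µg/mL, determined by broth microdilution in microdilution plates.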
On the technique in general: Dilution methods test growth across graded concentrations, often in twofold steps.

In data set [3] the test system is Staphylococcus aureus. Nature of the data set: Antibacterial activity against Staphylococcus aureus assessed as bacterial growth inhibition by broth microdilution method. The format is functional. In outline: as §1
For data set [4], the system named is Staphylococcus aureus. Nature of the data set: Antibacterial activity against Staphylococcus aureus ATCC 25923 assessed as bacterial growth inhibition by broth microdilution method. The format is functional. In outline:
as §1

Data set [5] deals with Staphylococcus aureus. Nature of the data set: Antibacterial activity against Staphylococcus aureus ATCC 29213 assessed as bacterial growth inhibition by broth microdilution method. The format is functional. The method, boiled down:
as §1

In the next data set the test system is Klebsiella pneumoniae. Nature of the data set: Antibacterial activity against Klebsiella pneumonia assessed as bacterial growth inhibition by broth microdilution method. The format is functional. In outline: as §1
In data set [6] the test system is Pseudomonas aeruginosa. Nature of the data set: Antibacterial activity against Pseudomonas aeruginosa ATCC 27853 assessed as bacterial growth inhibition by broth microdilution method. The format is functional. In outline:
as §1

In data set [7] the test system is Pseudomonas aeruginosa. Nature of the data set: Antibacterial activity against Pseudomonas aeruginosa assessed as bacterial growth inhibition by broth microdilution method. The format is functional. In outline: as §1
A further data set concerns Acinetobacter baumannii. Nature of the data set: Antibacterial activity against Acinetobacter baumannii assessed as bacterial growth inhibition by broth microdilution method. The format is functional. In outline: as §1
Data set [8] concerns Escherichia coli. Nature of the data set: Antibacterial activity against Escherichia coli assessed as bacterial growth inhibition by broth microdilution method. The format is functional. The method, boiled down: as §1
The test system of data set [9] is Escherichia coli. Nature of the data set: Antibacterial activity against Escherichia coli ATCC 25922 assessed as bacterial growth inhibition by broth microdilution method. The format is functional. In outline: as §1
For data set [10], the system named is Staphylococcus aureus. Nature of the data set: Antibacterial activity against methicillin-resistant Staphylococcus aureus measured after 13 passages by broth microdilution method. The format is functional, organism-based.
Data set [11] has as its system DNA. Nature of the data set: Binding affinity to DNA (unknown origin) assessed as hypochromic shift by UV-vis spectrophotometric analysis. The format is nucleic-acid assay. The method, boiled down: (§2)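 DNA UV-vis absorption spectra were recorded with increasing test compound concentration, following the 260 nm peak intensity and position. Hypochromism was judged by comparing the summed absorbance of free DNA and free compound with the measured absorbance of the compound-DNA complex.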

The test system of a further data set is Calf thymus DNA. Nature of the data set: Binding affinity to calf thymus DNA assessed as DNA intercalation by competitive neutral red dye displacement based UV-Vis absorbance analysis. To be noted: Bos taurus. In outline:
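Neutral red (NR) competition: absorbance around 530 nm was followed with test compound and increasing calf thymus DNA, compared against free NR titrated with increasing calf thymus DNA.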

In data set [12] the test system is DNA. Nature of the data set: Binding affinity to methicillin-resistant Staphylococcus aureus DNA assessed as DNA intercalation by competitive neutral red dye displacement based UV-Vis absorbance analysis. The format is nucleic-acid assay.
A short description of data set [13]: Cytotoxicity against human […] assessed as reduction in cell viability at 100 ug/ml by MTT assay. The format is cell-based. To be noted: dose 100 µg/ml. The method, boiled down: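 Endothelial […] were exposed to a range of compound concentrations up to 100 µg/mL, and viability was read by MTT assay.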
In general terms: Formazan colour is commonly taken as a measure of viable cells.

Data set [14] relates to Staphylococcus aureus. Nature of the data set: Potency index, ratio of sulfathiazole MIC to test compound MIC for methicillin-resistant Staphylococcus aureus assessed as bacterial growth inhibition by broth microdilution method. The format is functional.
The subject of data set [15] is Staphylococcus aureus. Nature of the data set: Potency index, ratio of norfloxacin MIC to test compound MIC for methicillin-resistant Staphylococcus aureus assessed as bacterial growth inhibition by broth microdilution method. The format is functional.
Data set [16] has as its system Enterococcus faecalis. Nature of the data set: Potency index, ratio of sulfathiazole MIC to test compound MIC for Enterococcus faecalis assessed as bacterial growth inhibition by broth microdilution method. The format is functional.
Data set [17] deals with DNA. Nature of the data set: Binding affinity to DNA (unknown origin) assessed as increase in maximum absorption peak of DNA at 260 nm by UV-vis spectrophotometric analysis. The format is nucleic-acid assay. The method, boiled down:
as §2

Data set [18] relates to DNA. Nature of the data set: Binding affinity to DNA (unknown origin) assessed as red shift in absorption maxima by UV-vis spectrophotometric analysis. The format is nucleic-acid assay. The method, boiled down:
as §2

Converted amounts (≈) assume the structure as drawn. The source made the active and inactive calls. The calls are words filed in the database; no cut-off is given here.

Broadly, the MIC is the least concentration at which growth counts as inhibited. As to `Nc1ccc(S(=O)(=O)Nc2nccs2)cc1` [SULFATHIAZOLE], the MIC in the data set on Staphylococcus aureus [1] is 64 µg/mL (≈ 251 µM); in the data set with Enterococcus faecalis [2] it was 512 µg/mL (≈ 2010 µM); with Staphylococcus aureus [3], 512 µg/mL (≈ 2010 µM); in the data set on Staphylococcus aureus [4] it was 512 µg/mL (≈ 2010 µM); with Staphylococcus aureus [5] it was 512 µg/mL (≈ 2010 µM); in the data set on Klebsiella pneumoniae it was 128 µg/mL (≈ 501 µM). Further, the MIC with Pseudomonas aeruginosa [6] turned out to be 512 µg/mL (≈ 2010 µM); with Pseudomonas aeruginosa [7] it was 128 µg/mL (≈ 501 µM); with Acinetobacter baumannii, 64 µg/mL (≈ 251 µM); with Escherichia coli [8], 256 µg/mL (≈ 1000 µM); with Escherichia coli [9], 128 µg/mL (≈ 501 µM). In addition, the result in the data set with Staphylococcus aureus [10] was inactive.
Take `CCc1nc(C)cn1C(CO)CS(=O)(=O)c1ccc(NC(C)=O)cc1` (stereo unspecified): the MIC with Staphylococcus aureus [1] was determined as 4 µg/mL (≈ 10.9 µM); with Enterococcus faecalis [2] it was 16 µg/mL (≈ 43.8 µM); with Staphylococcus aureus [3], 64 µg/mL (≈ 175 µM); with Staphylococcus aureus [4], 128 µg/mL (≈ 350 µM); with Staphylococcus aureus [5] it was 32 µg/mL (≈ 87.6 µM); with Klebsiella pneumoniae, 128 µg/mL (≈ 350 µM). Moreover, the MIC in the data set on Pseudomonas aeruginosa [6] worked out at 32 µg/mL (≈ 87.6 µM); in the data set on Pseudomonas aeruginosa [7], 128 µg/mL (≈ 350 µM); in the data set on Acinetobacter baumannii it was 64 µg/mL (≈ 175 µM); in the data set on Escherichia coli [8], 64 µg/mL (≈ 175 µM); in the data set with Escherichia coli [9], 32 µg/mL (≈ 87.6 µM). The outcome with DNA [11], in the data set on DNA [12], with Staphylococcus aureus [10], in the data set with DNA [17] and with DNA [18] was Active. The result in the data set on Calf thymus DNA was inactive. The Activity entry in [13] was “Non-Toxic”. Besides, the Ratio in the data set on Staphylococcus aureus [14] turned out to be 16; in the data set with Staphylococcus aureus [15], 2; with Enterococcus faecalis [16], 32.
On to `CCn1cc(C(=O)O)c(=O)c2cc(F)c(N3CCNCC3)cc21` [NORFLOXACIN], for which the MIC in the data set with Staphylococcus aureus [1] is 8 µg/mL (≈ 25.1 µM); with Enterococcus faecalis [2] it was 256 µg/mL (≈ 802 µM); in the data set on Staphylococcus aureus [3], 8 µg/mL (≈ 25.1 µM); in the data set with Staphylococcus aureus [4] it was 1 µg/mL (≈ 3.13 µM); with Staphylococcus aureus [5], 1 µg/mL (≈ 3.13 µM); with Klebsiella pneumoniae, 256 µg/mL (≈ 802 µM). In addition, the MIC was determined as 16 µg/mL (≈ 50.1 µM) with Pseudomonas aeruginosa [6]; 256 µg/mL (≈ 802 µM) with Pseudomonas aeruginosa [7]; 8 µg/mL (≈ 25.1 µM) in the data set on Acinetobacter baumannii; 512 µg/mL (≈ 1600 µM) in the data set with Escherichia coli [8]; 512 µg/mL (≈ 1600 µM) in the data set with Escherichia coli [9]. For the same molecule, in the data set on Staphylococcus aureus [10], the outcome was inactive.
On to `CCc1nc(I)cn1C(CO)CS(=O)(=O)c1ccc(NC(C)=O)cc1` (stereo unspecified), for which the minimum inhibitory concentration (MIC) with Staphylococcus aureus [1] is 128 µg/mL (≈ 268 µM); with Enterococcus faecalis [2] it was 64 µg/mL (≈ 134 µM); with Staphylococcus aureus [3], 64 µg/mL (≈ 134 µM); in the data set on Staphylococcus aureus [4], 64 µg/mL (≈ 134 µM); in the data set with Staphylococcus aureus [5] it was 64 µg/mL (≈ 134 µM); in the data set on Klebsiella pneumoniae, 64 µg/mL (≈ 134 µM). Besides, the minimal inhibitory concentration (MIC) in the data set with Pseudomonas aeruginosa [6] is 32 µg/mL (≈ 67 µM); in the data set on Pseudomonas aeruginosa [7], 256 µg/mL (≈ 536 µM); in the data set on Acinetobacter baumannii, 64 µg/mL (≈ 134 µM); in the data set with Escherichia coli [8], 64 µg/mL (≈ 134 µM); with Escherichia coli [9] it was 32 µg/mL (≈ 67 µM).
